# This is a sample that favours compounds with a hit; in the whole collection about 4.1% have one here.
# KCC2 mod: KCC2 cotransporter modulators, thallium flux, primary screen, cell-based, HEK293 KCC2, FluoZin-2 fluorescence, MLSMR. KCC2 cells, thallium flux FluoZin-2 fluorescence. B-score of Tl+ flux slope (higher = more flux/activation; lower = inhibition) at 10 µM. 190,000 compounds, 2.2% hits;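 active means thallium flux slope and its plate-corrected score both differing from the plate sample mean at a set confidence after two filtering rounds, in either direction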;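 further: slope of fluorescence scaled to starting intensity during 10 to 20 s after thallium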
# Target sequence (Q9H2X9 whole entry, looked up): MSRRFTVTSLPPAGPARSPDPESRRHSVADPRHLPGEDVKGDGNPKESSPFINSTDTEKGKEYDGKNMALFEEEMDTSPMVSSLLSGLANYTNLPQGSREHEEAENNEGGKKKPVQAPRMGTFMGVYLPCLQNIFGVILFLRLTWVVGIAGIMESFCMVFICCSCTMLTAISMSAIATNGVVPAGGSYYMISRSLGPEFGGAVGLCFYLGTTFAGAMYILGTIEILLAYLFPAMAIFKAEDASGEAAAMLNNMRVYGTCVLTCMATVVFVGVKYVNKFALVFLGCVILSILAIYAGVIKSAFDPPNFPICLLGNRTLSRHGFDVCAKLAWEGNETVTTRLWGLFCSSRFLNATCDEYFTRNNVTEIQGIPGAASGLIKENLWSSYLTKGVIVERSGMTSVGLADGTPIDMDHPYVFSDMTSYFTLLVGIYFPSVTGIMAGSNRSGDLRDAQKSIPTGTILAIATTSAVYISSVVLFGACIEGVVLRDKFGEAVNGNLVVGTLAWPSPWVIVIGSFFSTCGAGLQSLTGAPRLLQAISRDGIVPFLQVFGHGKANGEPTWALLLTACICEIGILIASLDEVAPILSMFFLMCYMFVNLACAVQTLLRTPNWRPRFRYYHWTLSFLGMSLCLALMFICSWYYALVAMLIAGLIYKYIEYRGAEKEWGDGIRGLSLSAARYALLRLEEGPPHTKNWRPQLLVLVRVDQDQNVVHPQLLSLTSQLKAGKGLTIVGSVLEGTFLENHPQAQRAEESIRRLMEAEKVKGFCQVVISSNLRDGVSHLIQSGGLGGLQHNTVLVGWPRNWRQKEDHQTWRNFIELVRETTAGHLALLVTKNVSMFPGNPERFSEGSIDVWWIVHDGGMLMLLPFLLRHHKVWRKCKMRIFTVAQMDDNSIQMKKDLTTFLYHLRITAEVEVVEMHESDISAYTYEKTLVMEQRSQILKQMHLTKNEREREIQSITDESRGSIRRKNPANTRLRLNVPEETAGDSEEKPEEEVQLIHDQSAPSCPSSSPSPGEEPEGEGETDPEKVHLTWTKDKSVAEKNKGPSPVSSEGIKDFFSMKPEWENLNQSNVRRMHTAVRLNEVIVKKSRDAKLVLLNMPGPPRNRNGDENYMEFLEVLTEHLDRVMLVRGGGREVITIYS
# hERG protect: hERG rescue from dofetilide block, primary screen, cell-based, CHO-hERG, FluxOR thallium flux, dofetilide IC70; Voltage-gated inwardly rectifying potassium channel KCNH2 (Homo sapiens), Q12809; dofetilide IC70 present; activation (rescue from dofetilide block), less the hit threshold, % at 10 µM; 310,000 compounds, 0.51% hits; AID 1511, 2009;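 active means activation above the mean of controls blocked by dofetilide plus 5 SD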;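 further: thallium influx through hERG after potassium depolarization seen as dye fluorescence rise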
# KCNQ1 act: potentiators or activators of KCNQ1 channel, primary screen, cell-based, thallium flux, high-throughput; Potassium voltage-gated channel subfamily KQT member 1 (Homo sapiens), P51787; CHO-K1 KCNQ1, thallium flux FluxOR fluorescence; active compounds read high; B-score at 10 µM; 310,000 compounds, 0.35% hits; AID 2648, 2010;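 active means fluorescence ratio B-score, a plate-corrected score, at least three library SD, with initial intensity B-score within 5 SD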
#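 System: CHO-K1 cells stably expressing KCNQ1 / Medium: assay buffer for compound exposure, DMSO matched across wells / Reagent: thallium- and potassium-containing depolarizing buffer / Compound: one concentration, matched DMSO / Incubation: 20 min compound pretreatment at room temperature / Measured by: kinetic FluxOR fluorescence, 10 s baseline plus 110 s post-stimulus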
# KCNK3 block: human KCNK3 channel inhibitors, primary screen, CHO cells, FluxOR thallium flux, B-score; Potassium channel subfamily K member 3 (Homo sapiens), O14649; B-score at 10 µM; FluxOR fluorescence; active compounds read low; 340,000 compounds, 0.84% hits;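 active means B-score under library mean minus 4 SD, starting fluorescence ratio at most library mean plus 5 SD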;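 further: more negative B-score means stronger inhibition of thallium flux through KCNK3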
# KCNK9 inh: KCNK9 potassium channel inhibitors, primary screen, HEK293 cells, thallium flux. Potassium channel subfamily K member 9 (Homo sapiens), Q9NPC2. FluxOR thallium flux fluorescence; active compounds read low. B-score at 10 µM. 310,000 compounds, 1.2% hits;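 active means ratio B-score over 3 SD below the library mean, with starting fluorescence within 5 SD of its mean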;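 further: negative B-score means less thallium flux so channel inhibition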
# KCNQ1 inh: inhibitors of human KCNQ1 channel, primary screen, cell-based, thallium flux, high-throughput; CHO-K1 KCNQ1, FluxOR thallium flux fluorescence; active compounds read high; B-score at 10 µM; 310,000 compounds, 1.3% hits;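 active means compounds whose thallium flux B-score, printed positive for inhibition, exceeds three library SD while starting fluorescence stays within three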;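 further: channel opened by potassium depolarization with thallium stimulus after 20 min compound exposure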
# KCC2 secondary: KCC2 modulators in sodium-free buffer, confirmation, cell-based, HEK293 KCC2, thallium flux, secondary assay | shares compounds with KCC2 mod | 3,700 compounds, 15% hits | FluoZin2 fluorescence; active compounds read high | normalised thallium flux (F/F0 slope) at 10 µM;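 active means thallium flux slope above the same plate's solvent-only control mean plus 3 SD; inconclusive means the two replicate wells disagree; inactive means no significant difference from solvent-only control wells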
# KCC2 bumet counter: thallium flux persisting under bumetanide in KCC2 cells, confirmation, counter-screen for KCC2 modulator project, cell-based, HEK293 KCC2, FluoZin2, secondary assay 3. normalized thallium flux at 10 µM. 3,700 compounds, 49% hits. HEK293-KCC2 + bumetanide/ouabain; active compounds read high. shares compounds with KCC2 mod. AID 1714, 2009;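 active means thallium entry rate above the same plate's blocked-transporter control wells by more than 3 SD; inconclusive means the two repeat wells disagree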;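 further: raw slope of fluorescence over initial fluorescence between 10 and 20 s after thallium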
# KCC2 sec2: KCC2 modulators without ouabain present, confirmation, cell-based, HEK293 KCC2, thallium flux, FluoZin2, secondary assay 2; AID 1715, 2009; thallium flux FluoZin2 fluorescence; actives lie on both sides; F/F0 rise rate, 10–20 s post-thallium; shares compounds with KCC2 mod; 3,700 compounds, 23% hits; normalized thallium flux at 10 µM;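 active means thallium flux slope more than 3 SD above or below the plate's solvent-only control mean, mostly below; inconclusive means the two repeat wells disagreed; inactive means no significant shift from solvent-only controls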;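 further: raw slope with 0.1% DMSO as baseline and bumetanide as block control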
# HEK293 Tl flux: thallium flux modulation in parental HEK cells, confirmation, counter-screen for KCC2 modulator project, cell-based, counterscreen 1; shares compounds with KCC2 mod; HEK293 parental cells, thallium flux FluoZin2, ouabain; baseline-ratio fluorescence slope, 10–20 s after thallium; thallium flux rate (normalised fluorescence) at 10 µM; 3,700 compounds, 46% hits; AID 1716, 2009;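 active means thallium flux rate significantly above the same plate's solvent-only control wells, beyond their mean plus 3 SD; inconclusive means the two replicate wells gave conflicting results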
# KCC2 retest ouab: KCC2 inhibitors and activators, ouabain retest, confirmation, HEK-KCC2 cells; shares compounds with KCC2 mod; HEK293-KCC2, thallium flux FluoZin2 fluorescence; bidirectional: low = inhibitor, high = activator; AID 1717, 2009; raw Tl+ flux slope (below DMSO = inhibition, above = activation) at 10 µM; 3,700 compounds, 48% hits;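 active means thallium flux slope beyond 3 SD from same-plate DMSO control mean in most replicates, usually higher, sometimes lower; inconclusive means repeat tests gave conflicting results; inactive means no significant difference from controls in most replicates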;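 further: slope of initial-normalized fluorescence between seconds 10 and 20 after thallium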
# HEK counter2: native HEK Tl+ uptake effects, second counter-screen – HEK cells, counterscreen 2, counter-screen for KCC2 modulator project, confirmation | shares compounds with KCC2 mod | HEK293 parental, thallium flux FluoZin-2 fluorescence slope | thallium flux slope at 10 µM | 3,700 compounds, 33% hits | AID 1718, 2009;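 active means thallium flux slope above the same plate's solvent-control mean plus 3 SD in both duplicate wells; inconclusive means duplicate wells that disagreed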;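 further: run without ouabain in cells lacking the KCC2 cotransporter; slope of fluorescence scaled to its starting value between 10 and 20 s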
# An asterisk follows results filed as active; i = inactive; ? = inconclusive; . = no result given.
SMILES,KCC2 mod,hERG protect,KCNQ1 act,KCNK3 block,KCNK9 inh,KCNQ1 inh,KCC2 secondary,KCC2 bumet counter,KCC2 sec2,HEK293 Tl flux,KCC2 retest ouab,HEK counter2
CC12CC3(C)CC(C)(C1)CC(C(=O)NC(=S)N1CCCC1)(C2)C3,7.9*,-3,i,i,i,i,0.0068,0.0095*,0.027,0.01*,?,?
CSCC[C@H](NC(=O)[C@@H]1CSC2c3ccccc3C(=O)N21)C(=O)N1CCC[C@H]1CO (stereo partly drawn),.,-6,i,i,i,i,.,.,.,.,.,.
CN(CC(=O)Nc1cccc(F)c1)CC(=O)Nc1cc(S(=O)(=O)N2CCOCC2)ccc1Cl,.,.,.,i,.,.,.,.,.,.,.,.
Oc1ccc(-c2nc(-c3ccc(O)c(O)c3)cs2)cc1,-3.5*,-36,i,i,i,i,0.0095,0.0075,?,0.0062,0.014*,0.01
N#CC(C#N)=C(Nc1ccc(F)cc1)SCc1cccc(Br)c1,-3.7*,-21,i,i,i,7*,0.0065,?,?,0.0096*,0.015*,0.011
O=S(=O)(NCc1ccco1)c1ccc2c(c1)Cc1ccccc1-2,-4*,-15,i,i,i,i,0.0062,0.0045,0.027,?,?,0.011
COc1ccc(-c2csc(NC(=O)CSc3nc(C)cs3)n2)cc1,-0.45,-8,i,i,i,i,.,.,.,.,.,.
COc1ccccc1N1CCN(C(=S)NC(=O)/C=C/c2ccc(F)cc2)CC1,27*,-3,i,i,i,i,0.0055,0.039*,0.034,0.015*,0.031*,0.018*
O=C(NC(=S)Nc1ccc2oc(=O)ccc2c1)c1cc2ccccc2o1,35*,-1,i,i,i,i,0.016*,0.049*,0.034,0.037*,?,0.017*
N#Cc1c(N)nc(SCc2ccncc2)c(C#N)c1-c1cccs1,0.36,-15,i,i,i,i,.,.,.,.,.,.
N/C(Cc1ccc(Cl)cc1)=N\OC(=O)c1ccc2ccccc2c1,-0.006,-2,i,i,i,i,.,.,.,.,.,.

# Screens from PubChem BioAssay.
